The subject of one series is PC-3. The series can be described thus: Cytotoxicity against human PC3 cells assessed as reduction in cell viability incubated for 72 hrs by MTT assay. The note with it: PC-3, 72 h. In kind it is functional, cell-based. In short, it runs like this:
(§1)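 About 5 × 10³ cells/well, seeded overnight at 37 °C, 5% CO₂, in DMEM or RPMI-1640 with 10% FBS and antibiotics. DMSO-dissolved compounds diluted in medium, exposure 72 h.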

The test system of series [1] is HCT-116. In words: Cytotoxicity against human HCT-116 cells assessed as reduction in cell viability incubated for 72 hrs by MTT assay. The series is classed as functional, cell-based. The note with it: HCT-116, 72 h. In short, it runs like this:
as §1

The test system of another series is T-24. The series can be described thus: Cytotoxicity against human T24 cells assessed as reduction in cell viability incubated for 72 hrs by MTT assay. The note with it: T-24, 72 h. In kind it is functional, cell-based. In short, it runs like this: as §1
Series [2] concerns the target T1, Aldehyde dehydrogenase 1A1 (Homo sapiens) (UniProt P00352).
T1 sequence (whole entry): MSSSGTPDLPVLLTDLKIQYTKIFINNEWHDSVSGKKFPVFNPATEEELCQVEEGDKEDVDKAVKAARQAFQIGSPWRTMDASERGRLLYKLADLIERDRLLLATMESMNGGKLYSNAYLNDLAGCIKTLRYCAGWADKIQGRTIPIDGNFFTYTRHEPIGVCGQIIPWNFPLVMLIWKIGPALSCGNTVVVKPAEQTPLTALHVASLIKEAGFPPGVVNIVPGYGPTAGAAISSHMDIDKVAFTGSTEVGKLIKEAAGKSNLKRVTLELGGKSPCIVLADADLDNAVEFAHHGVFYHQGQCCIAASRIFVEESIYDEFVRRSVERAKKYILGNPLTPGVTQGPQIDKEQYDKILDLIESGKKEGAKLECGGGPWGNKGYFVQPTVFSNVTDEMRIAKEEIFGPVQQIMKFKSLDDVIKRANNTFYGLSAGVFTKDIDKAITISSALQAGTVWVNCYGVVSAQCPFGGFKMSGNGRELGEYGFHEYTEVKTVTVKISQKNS
The series can be described thus: Inhibition of ALDH1A1 in human HCT116 cells at 20 uM after 24 hrs by aldefluor staining based fluorescence analysis. The series is classed as cell-based. The settings on record: HCT-116. In short, it runs like this:
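HCT-116 cells, 2 × 10⁵/well, grown overnight at 37 °C, 5% CO₂, then treated 24 h (vehicle DMSO). Aldefluor staining read in FITC channel by FACS for proportion of ALDH⁺ cells; DEAB-pretreated cells set baseline fluorescence.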

In series [3] the target is T1, Aldehyde dehydrogenase 1A1 (Homo sapiens). The series can be described thus: Inhibition of ALDH1A1 in human HCT116 cells assessed as reduction in mRNA transcriptional level at 20 uM after 24 hrs by RT-qPCR analysis. The note with it: HCT-116. The series is classed as cell-based. In short, it runs like this:
(§2)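 HCT-116 cells treated 24 h; total RNA by TRIZOL, one-step RT-qPCR: 55 °C 10 min, 95 °C 1 min, then 39 cycles of 95 °C 10 s and 60 °C 30 s, with melting-curve and no-template controls. β-Actin as internal standard; relative expression by 2^−ΔΔCt, mean ± SD (n = 3).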

Series [4] concerns HCT-116. The series can be described thus: Inhibition of cell stemness in human HCT116 cells assessed as reduction in size of tumor spheres at 5 uM after 10 days by microscopic analysis. The note with it: time 10.0 day. In kind it is functional, cell-based. The essentials: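 Sorted ALDH⁺ HCT-116 cells, 800/well, in serum-free DMEM with B27 (1:50), EGF 20 ng/mL, β-FGF 10 ng/mL; co-incubated with compound (5 μM) or DMSO vehicle for 10 days; sphere number, diameter and morphology scored from microscopy images; mean ± SD, n = 3.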

The subject of series [5] is HCT-116. In words: Effect on Wnt/beta-Catenin signaling in human HCT116 cells assessed as reduction in S100A4 mRNA level at 20 uM after 24 hrs by RT-qPCR analysis. The series is classed as functional, cell-based. The essentials: as §2
The subject of series [6] is HCT-116. In words: Effect on Wnt/beta-Catenin signaling in human HCT116 cells assessed as downregulation of beta-catenin protein level at 5 to 20 uM after 24 hrs by Western blotting analysis. In kind it is functional, cell-based. The note with it: dose 5-20 µM. The essentials:
(§3)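 HCT-116 cells at 2 × 10⁵ cells/mL in DMEM/10% FBS, grown 12 h at 37 °C, then treated 24 h (vehicle DMSO). Lysates quantified by BCA, run on 10% SDS-PAGE, PVDF transfer, blocked in 5% milk/TBST, primary antibodies 4 °C overnight, HRP secondary 2 h, chemiluminescent detection; normalized to β-actin, n = 3.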

Series [7] deals with HCT-116. The series can be described thus: Induction of apoptosis in human HCT116 cells assessed as viable cells at 5 uM after 24 hrs by annexin V-FITC/propidium iodide staining based flow cytometry (reference value: 88.3%). The series is classed as functional. The note with it: read-out: Activity.
The subject of series [8] is HCT-116. The series can be described thus: Induction of apoptosis in human HCT116 cells assessed as necrotic cells at 10 uM after 24 hrs by annexin V-FITC/propidium iodide staining based flow cytometry (reference value: 5.6%). The series is classed as functional.
Series [9] concerns HCT-116. In words: Induction of cell cycle arrest in human HCT116 cells assessed as accumulation at S phase at 20 uM after 24 hrs by propidium iodide-staining based flow cytometry (reference value: 36.43%). The series is classed as functional.
Series [10] relates to HCT-116. In words: Induction of apoptosis in human HCT116 cells assessed as down regulation of total PARP at 20 uM incubated for 24 hrs by Western blot analysis. In kind it is functional, cell-based. In short, it runs like this:
as §3

Series [11] has as its system HCT-116. The series can be described thus: Induction of apoptosis in human HCT116 cells assessed as upregulation of cleaved caspase 9 level at 20 uM incubated for 24 hrs by Western blot analysis. The series is classed as functional, cell-based. In short, it runs like this:
as §3

For series [12], the system named is HCT-116. In words: Induction of apoptosis in human HCT116 cells assessed as upregulation of cleaved caspase 3 level at 20 uM incubated for 24 hrs by Western blot analysis. The series is classed as functional, cell-based. The essentials:
as §3

A short description of series [13]: AUC(0 to infinity) in Sprague-Dawley rat at 25 mg/kg, po measured up to 48 hrs by LC-MS/MS analysis. More on the design: route oral, dose 25 mg/kg, time <=48. The note with it: in vivo. The series is classed as ADME, organism-based. The essentials:
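Overnight-fasted male SD rats (about 250−270 g), three per group, single oral 25 mg/kg; test compound suspended in 5% CMC-Na, control as sodium salt in phosphate buffer. Blood sampled 0.25–48 h, plasma by centrifugation, stored −40 °C, quantified by LC−MS/MS against plasma standard curve (3–3000 ng/mL) with internal standard; model-fitted PK parameters.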

The subject of series [14] is HCT-116. The series can be described thus: Antitumor activity against human HCT116 cells xenografted in BALB/c athymic nude mouse assessed as tumor growth inhibition at 90 mg/kg, po administered twice daily for 4 weeks and measured every 3 days. In kind it is functional. The note with it: HCT-116, po, 672 h, read-out: TGI. In short, it runs like this:
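Male BALB/c athymic nude mice, 5 weeks old, 16−18 g, given 0.2 mL of 5 × 10⁷ cells/mL HCT-116 in right armpit. At about 100 mm³, randomized to groups of five; intragastric dosing twice daily for 4 weeks. Tumor volume and body weight every 3 days; tumors weighed after sacrifice; organs HE-stained.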

Series [15] is described as follows: Toxicity in BALB/c mouse xenografted with human HCT116 cells assessed as change in body weight at 60 to 90 mg/kg, po administered twice daily for 4 weeks and measured every 3 days. The series is classed as organism-based, HCT-116. The note with it: in vivo, 672 h, dose 60-90 mg/kg. In short, it runs like this: (§4)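 Male 5-week BALB/c nude mice (16−18 g), 0.2 mL of 5 × 10⁷ cells/mL HCT-116 injected into right armpit; at ~100 mm³ randomized, 5/group; intragastric 60 or 90 mg/kg twice daily for 4 weeks; tumor volume and body weight every 3 days; after sacrifice heart, liver, spleen, lung, kidney HE-stained.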

Series [16] can be described thus: Toxicity in BALB/c mouse xenografted with human HCT116 cells assessed as effect on kidney tissue at 60 to 90 mg/kg, po administered twice daily for 4 weeks and measured every 3 days by HE staining based assay. The note with it: in vivo, 672 h, dose 60-90 mg/kg. In kind it is organism-based, HCT-116. The essentials: as §4

Active and inactive are the calls of the source. The rule behind the calls is not given here.

Turning to `O=C(NCCO)c1ccc2c(c1)nc(Nc1cccc(Cl)c1)c1ccncc12`, the figures for the half-inhibitory concentration (IC50) in the series with PC-3, in the series on HCT-116 [1] and in the series on T-24 were 4.53 µM, 3.07 µM and 6.1 µM, respectively. The compound also returned an inhibition in series [2] of 96%. Besides, the inhibition result (in series [3]; in the series on HCT-116 [4]) was “Active” each time. Besides, the result with HCT-116 [5], in the series with HCT-116 [6], in the series on HCT-116 [10], in the series with HCT-116 [11] and in the series on HCT-116 [12] was Active. Further, the viability at 5 µM in the series with HCT-116 [7] came to 60.7%. Besides, the Activity in the series with HCT-116 [8] is 7.6%; in the series with HCT-116 [9], 5.36%; in [15], “Non-Toxic”; in series [16], “Non-Toxic”. The total exposure AUC(0-inf) in series [13] was 41500 ng·h/mL. In the series on HCT-116 [14], the inhibition in vivo at 90 mg/kg was 69%.

These data come from ChEMBL document CHEMBL4808178 (J Med Chem, 2021).
